Measurements taken from ChEMBL document CHEMBL3632536, “Novel Fluorinated 8-Hydroxyquinoline Based Metal Ionophores for Exploring the Metal Hypothesis of Alzheimer's Disease” (ACS Med Chem Lett, 2015).
The source made the active and inactive calls. The rule behind the calls is not given here.

Tests used:
[1] = test system: SH-SY5Y; assay: Ionophoric activity in human SH-SY5Y cells assessed as increase in cellular Cu uptake at 20 uM after 6 hrs by ICP-MS analysis relative to vehicle-treated control; assay type: functional
In short: (§1)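 SH-SY5Y neuronal cells exposed to each compound at 20 μM for 6 h. Cellular Zn, Cu and Fe content then determined by ICP-MS and compared with untreated control level.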

[2] = test system: SH-SY5Y; assay: Ionophoric activity in human SH-SY5Y cells assessed as increase in cellular Zn uptake at 20 uM after 6 hrs by ICP-MS analysis relative to vehicle-treated control; assay type: functional; in short: as §1
[3] = test system: SH-SY5Y; assay: Ionophoric activity in human SH-SY5Y cells assessed as increase in cellular Fe uptake at 20 uM after 6 hrs by ICP-MS analysis relative to vehicle-treated control; assay type: functional, cell-based; in short: as §1
[4] = Reversal of Zn-induced human soluble amyloid beta (1 to 42) aggregation after 30 mins by bis-ANS-based fluorometric analysis
In short: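 Soluble Aβ oligomer aggregation monitored fluorometrically with bis-ANS.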

| Structure (SMILES) | Activity [1] | Activity [2] | Activity [3] | EC50 [4] | fold change (FC) [1] | fold change (FC) [2] |
| --- | --- | --- | --- | --- | --- | --- |
| Oc1cccc2cccnc12 | Active | inactive | inactive | – | – | – |
| Oc1c(F)cc(Cl)c2cccnc12 | – | – | – | 4.9 µM | – | – |
| Oc1c(F)ccc2cccnc12 | Active | inactive | inactive | – | – | – |
| COc1cccc2ccc(Cl)nc12 | – | inactive | inactive | – | – | – |
| Oc1c(Br)cc(F)c2cccnc12 | – | – | – | 3.7 µM | 6 | >2 |
| Oc1c(Cl)cc(Cl)c2ccc(COCCCCF)nc12 | Active | – | inactive | 2 µM | – | – |
| Oc1cccc2cc(F)cnc12 | Active | inactive | inactive | – | – | – |
| CN(Cc1cn(CCF)nn1)Cc1ccc2c(Cl)cc(Cl)c(O)c2n1 | – | – | inactive | 2.3 µM | – | >2 |
| CN(C)Cc1ccc2c(Cl)cc(Cl)c(O)c2n1 | Active | Active | – | 2 µM | – | – |
| Oc1c(F)cc(Br)c2cccnc12 | – | – | – | 3.5 µM | – | – |
| Oc1cccc2ccc(F)nc12 | inactive | inactive | inactive | > 120 µM | – | – |
| Oc1ccc(F)c2cccnc12 | Active | inactive | inactive | – | – | – |
| Oc1cccc2cc[nH]c12 | – | inactive | inactive | – | – | – |
| CN(Cc1cn(CCCF)nn1)Cc1ccc2c(Cl)cc(Cl)c(O)c2n1 | – | – | inactive | 4.5 µM | – | >2 |
| Oc1c(I)cc(Cl)c2cccnc12 [CLIOQUINOL] | Active | Active | – | 1.8 µM | – | – |
| Oc1ccccc1/N=C/c1ccc(F)cc1 | – | inactive | inactive | 15.4 µM | – | – |
| Oc1cc(F)cc2cccnc12 | Active | inactive | inactive | – | – | – |
| CN(Cc1cn(CCCCF)nn1)Cc1ccc2c(Cl)cc(Cl)c(O)c2n1 | – | – | inactive | 2.8 µM | – | >2 |
| Oc1c(Cl)cc(Cl)c2ccc(COCCF)nc12 | – | – | inactive | 2.4 µM | – | – |
| Oc1c(F)cc(I)c2cccnc12 | – | – | – | 2.3 µM | – | – |
| Oc1c(Cl)cc(F)c2cccnc12 | – | – | – | 5.2 µM | 6 | >2 |
| Oc1cccc2nccnc12 | – | inactive | inactive | – | – | – |
| Oc1c(I)cc(F)c2cccnc12 | – | – | – | 2.5 µM | 6 | >2 |
